# The sample as a whole holds a higher share of hits than the screen did.
# T cruzi inh = T. cruzi replication inhibition; T. cruzi beta-gal in NIH3T3, luminescence, 90 h; inhibition, % (no concentration beside the values); actives 1.4% (n = 300,000);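 active = mean inhibition across valid replicates above about 55%, limit read from the data; inconclusive = mean below that limit but half or more replicates reach it; inactive = mean below it, under half of replicates reach it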;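 also: signal also drops with host cell toxicity which is not excluded here; 0% = plate median of DMSO wells and 100% = zero luminescence signal; higher percent means less beta-gal luminescence so fewer parasites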
#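 Read-out: Parasite load inhibition, % | Test system: Mouse NIH/3T3 fibroblasts infected with β-gal-expressing T. cruzi Tulahuen C4 | Amount: 5,000 cells/well | Medium: DMEM, 2% fetal bovine serum | Signal: GalScreen β-gal luminescence, detergent lysis, 60 min | Timing: 3 h attach, ≥90 h co-culture | Also added: Tulahuen C4 trypomastigotes, 5000/well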
# NLRP3 yeast inh = inhibitors of NALP3 inflammasome in yeast; Yeast reconstituted NLRP3/ASC/caspase-1, beta-gal luminescence, 24 h; inhibition, % at 10 µM; actives 0.39% (n = 330,000); AID 2825;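 active = inhibition of 50% or more; inactive = inhibition below 50%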;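 also: plate controls were induced DMSO wells for no effect and uninduced yeast grown without galactose for full effect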
# PolyA inh = inhibitors of polyadenylation in S. cerevisiae; S. cerevisiae SKY197-pL101 polyadenylation reporter, beta-gal luminescence; efflux-impaired pdr1/pdr3 knockout yeast; score 100 = 6 SD above DMSO; activity score, % at 12 µM; actives 0.02% (n = 300,000); AID 1875;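 active = lowest replicate activity score at least 50, where 100 means six control SD above control mean; inconclusive = lowest score under 50 but half or more replicates reach 50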;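 also: yeast exposed to compound for 9 h at 30 °C; higher score means more reporter readthrough which indicates perturbed polyadenylation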
# Calb FLC = affects C. albicans growth with fluconazole. C. albicans CaCi-2 + fluconazole, Alamar Blue growth, 48 h. growth inhibition, % (no concentration beside the values). actives 0.57% (n = 300,000);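 active = growth inhibition above about 58% in most replicates, limit read from the data, passing the limit was not always enough; inconclusive = exactly half the replicates above a set limit; inactive = most replicates below a set limit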;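 also: all wells also contain fluconazole at 8 µg/ml as a sub-toxic cotreatment; 0% = median of DMSO wells and 100% = median of geldanamycin control wells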
# L major viab = inhibitors of Leishmania major promastigote growth. Leishmania major promastigotes, resazurin fluorescence viability. inhibition, % at 10 µM. actives 9% (n = 200,000); in the data active = inhibition above about 50%;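 also: promastigotes grown with compound for 44 hours at 28 °C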
# NALP1 inh = inhibitors of NALP1 inflammasome in yeast; AID 2071; S. cerevisiae NALP1/ASC/caspase-1 growth, X-gal OD620, 72 h; inhibition, % at 10 µM; actives 0.61% (n = 280,000); in the data active = inhibition mostly above about 24%, no sharp cut-off; inactive = mostly below about 32%
# An asterisk follows results filed as active; ? = inconclusive; nt = no result shown.
SMILES,T cruzi inh,NLRP3 yeast inh,PolyA inh,Calb FLC,L major viab,NALP1 inh
COc1ccc(S(=O)(=O)Nc2cc(OC)c(NC(=O)c3ccco3)cc2OC)cc1,8,4,3,15,14,-4
Cc1ccc(Nc2nc(N3CCN(C)CC3)nc(N)c2[N+](=O)[O-])cc1C,23,30,-2,-8,97*,30
CCC(C)c1ccc2oc(-c3ccc(NC(=O)c4ncn[nH]4)cc3)nc2c1 (configuration not stated),20,12,-2,65,65*,-12
COc1ccc(-c2csc(C3=C(O)CN(C(C)C)C3=N)n2)cc1OC,-8,-1,3,3,72*,12
NC(=O)c1cc([N+](=O)[O-])cc2c1C=Cc1ccccc1O2,46,12,13,0,90*,-2
Cc1cc(Cl)ccc1NNC(=O)c1c(C)noc1C,-13,18,-15,82*,nt,-4
COc1ccc(C)cc1-n1nnnc1SCC(=O)Nc1cc(C)on1,0,3,-4,9,-1,9
CCN(CC(O)COc1ccc(OCC(O)CN(CC)C2CCCCC2)cc1)C1CCCCC1 (configuration not stated),28,27,7,3,100*,nt
C=CC1CN(C(=O)OCC(Cl)(Cl)Cl)C2CC3c4ccc(OC)cc4NC3C3CC1C2CO3 (configuration not stated),17,10,6,-6,nt,nt
O=C(O)C1C2C=CC(C2)C1C(=O)NC(c1ccccc1)c1ccccc1 (configuration not stated),11,4,4,-13,-3,3
O=C(O)C(Cc1ccc(F)cc1)c1ccccc1 (configuration not stated),0,14,-3,-3,nt,4
N#Cc1nc(-c2cccs2)oc1NCC1CCCO1 (configuration not stated),-11,4,17,3,-2,-1
O=C(N/N=C/c1c[nH]c2ccccc12)c1ccncc1,-13,10,-11,-6,56*,-1
C#CCOCCOCCOCCNc1nc(N2CCN(C(=O)CCCCCCCCCCNC(=O)[C@H](CO)n3cc(CCCSC)nn3)CC2)nc(N2CCN(C(=O)CCCCCCCCCCNC(=O)[C@@H]([C@H](C)O)n3cc(C)nn3)CC2)n1,nt,29,nt,nt,nt,nt
CN(C(=O)CSc1n[nH]c(-c2cccs2)n1)C1CCS(=O)(=O)C1 (configuration not stated),-2,5,3,13,nt,nt
Cc1ccc2nc(/C(C#N)=C\c3ccc(Oc4ccc([N+](=O)[O-])cn4)cc3)[nH]c2c1,nt,nt,nt,nt,99*,12
COc1ccc(C(=O)CSc2nnc(C3CCCCC3)n2N)c(OC)c1,14,25,-1,4,53*,0
Cc1nc(N/C(N)=N/S(=O)(=O)c2ccccc2)nc2ccccc12,nt,4,nt,nt,nt,nt
CCOc1ccc(/C=N/OCC(=O)Nc2cc(S(=O)(=O)N3CCOCC3)ccc2OC)cc1,-10,5,16,2,nt,nt
CC1CCCN(C(c2cccs2)c2nnnn2Cc2ccccc2)C1 (configuration not stated),1,18,-17,7,30,6
CN(C)CCOCCOc1ccc(Cl)cc1Br,64*,-3,10,?,93*,18
O=C(CCCN1C(=O)/C(=C\c2cccc(Br)c2)SC1=S)Nc1cccnc1,16,20,6,46,58*,-11
CN1C/C(=C\c2ccc(N3CCOCC3)cc2)C(=O)/C(=C/c2ccc(N3CCOCC3)cc2)C1,-18,8,-21,10,100*,45
CCOC(=O)c1cnc2sc3c(n2c1=O)CCCC3,nt,11,nt,nt,100*,0
COc1ccc(-n2c(-c3ccc(Cl)cc3)c[n+]3c2CCc2ccccc2-3)cc1,74*,12,1,108*,100*,11
SMILES,T cruzi inh,NLRP3 yeast inh,PolyA inh,Calb FLC,L major viab,NALP1 inh
COc1cc2oc(=O)c3c(c2cc1OCC(=O)c1c(C)n(C)c2ccccc12)CCCC3,7,13,-5,2,-3,38
COCCN(CCOC)S(=O)(=O)c1ccc(C(=O)Nc2nnc(C3CC3)o2)cc1,14,-9,20,nt,-6,nt
Cc1cc(C2(c3ccc(O)c(C)c3)OC(=O)c3ccccc32)ccc1O,-15,-1,-10,3,-12,39
Cc1ccc(-n2c(-c3ccccc3)n[nH]c2=S)cc1,7,15,-19,-4,-5,-15
CCCCOC(=O)NC1CCS(=O)(=O)C1 (configuration not stated),-14,7,8,-16,-3,5
Cc1onc(-c2ccccc2Cl)c1C(=O)OCC(=O)c1c(N)n(C)c(=O)n(C)c1=O,17,3,4,17,41,-23
Cc1cc(NS(=O)(=O)c2ccc(NC(=O)c3cc(-c4ccccc4Cl)nc4ccccc34)cc2)no1,-4,28,10,-3,60*,23
C=CCn1c(-c2ccc(OC)cc2)csc1=Nc1c(C)n(C)n(-c2ccccc2)c1=O,7,6,6,-3,93*,1
CCOc1ccccc1CN1CCN(CC2=Cc3cc(OC)ccc3OC2)CC1CCO (configuration not stated),55*,11,-11,-5,nt,7
Cc1cc(C)nc(-n2nc(C)cc2NC(=O)c2cccc(S(=O)(=O)N3CCCCC3)c2)n1,nt,nt,nt,nt,72*,-12
CCC(C)(C)n1nnnc1C(c1cccnc1)N1CCCc2ccccc21 (configuration not stated),-9,-1,-7,5,45,7
CCCn1c(NC(=O)c2ccc(F)cc2)nc2ccccc21,84*,20,-9,-4,17,-26
COC1=C/C(=C/c2c(O)c(C#N)c3ccccn23)C=CC1=O,-10,-41,18,5,nt,-14
COc1ccc(C(C(=O)NC2CCCC2)N(C(=O)c2ccoc2C)c2ccc(C)c(C)c2)cc1 (configuration not stated),42,-11,-5,-1,75*,14
CCOC(=O)C1=C(O)c2ccccc2C(=O)/C1=C\c1ccc(C)cc1,nt,nt,nt,nt,-5,57
Oc1ccc(/C=N/n2c(COc3ccccc3)n[nH]c2=S)cc1O,1,7,?,77*,nt,-13
O=C1c2ccccc2C(O)(c2ccccc2)N1c1ccncc1 (configuration not stated),22,14,3,-8,nt,13
CCOc1ccc(-c2cc(C(=O)NCCCN3CCN(CC)CC3)c3ccccc3n2)cc1,41,0,22,1,25,31*
CCN(CC)CCCNC(=S)Nc1ccc(Br)cc1,-1,29,8,-19,83*,-3

# Compound activity from PubChem BioAssay.
